These results are taken from ChEMBL document CHEMBL3870325 (Bioorg Med Chem, 2017).

For experiment [1], the target named is T1, Receptor tyrosine-protein kinase erbB-2 (Homo sapiens, UniProt P04626). Put plainly: Inhibition of HER2 (unknown origin). A digest of the protocol:
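Homogeneous time-resolved fluorescence kinase assay. Compounds were 3-fold serially diluted in 2.5% DMSO/kinase buffer and preincubated with kinase and substrate for 15 min at RT. ATP started the reaction, which ran 30 min at RT and was stopped with Streptavidin-XL665 plus TK antibody europium cryptate. Read at 320 nm excitation, 665/615 nm emission ratio. IC50 from inhibition curves; two separate assays.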

The target of experiment [2] is T2, Epidermal growth factor receptor (Homo sapiens, UniProt P00533). Put plainly: Inhibition of EGFR (unknown origin). A digest of the protocol: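 HTRF kinase assay. Compounds were serially diluted 3-fold in 2.5% DMSO/kinase buffer, then mixed with kinase and substrate and preincubated 15 min at RT. The reaction was started with ATP and run 30 min at RT. It was stopped with Streptavidin-XL665 and TK antibody europium cryptate. Read at ex 320 nm, em 665/615 nm ratio. IC50 from inhibition curves; 2 separate assays.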
T2 sequence (P00533 whole entry): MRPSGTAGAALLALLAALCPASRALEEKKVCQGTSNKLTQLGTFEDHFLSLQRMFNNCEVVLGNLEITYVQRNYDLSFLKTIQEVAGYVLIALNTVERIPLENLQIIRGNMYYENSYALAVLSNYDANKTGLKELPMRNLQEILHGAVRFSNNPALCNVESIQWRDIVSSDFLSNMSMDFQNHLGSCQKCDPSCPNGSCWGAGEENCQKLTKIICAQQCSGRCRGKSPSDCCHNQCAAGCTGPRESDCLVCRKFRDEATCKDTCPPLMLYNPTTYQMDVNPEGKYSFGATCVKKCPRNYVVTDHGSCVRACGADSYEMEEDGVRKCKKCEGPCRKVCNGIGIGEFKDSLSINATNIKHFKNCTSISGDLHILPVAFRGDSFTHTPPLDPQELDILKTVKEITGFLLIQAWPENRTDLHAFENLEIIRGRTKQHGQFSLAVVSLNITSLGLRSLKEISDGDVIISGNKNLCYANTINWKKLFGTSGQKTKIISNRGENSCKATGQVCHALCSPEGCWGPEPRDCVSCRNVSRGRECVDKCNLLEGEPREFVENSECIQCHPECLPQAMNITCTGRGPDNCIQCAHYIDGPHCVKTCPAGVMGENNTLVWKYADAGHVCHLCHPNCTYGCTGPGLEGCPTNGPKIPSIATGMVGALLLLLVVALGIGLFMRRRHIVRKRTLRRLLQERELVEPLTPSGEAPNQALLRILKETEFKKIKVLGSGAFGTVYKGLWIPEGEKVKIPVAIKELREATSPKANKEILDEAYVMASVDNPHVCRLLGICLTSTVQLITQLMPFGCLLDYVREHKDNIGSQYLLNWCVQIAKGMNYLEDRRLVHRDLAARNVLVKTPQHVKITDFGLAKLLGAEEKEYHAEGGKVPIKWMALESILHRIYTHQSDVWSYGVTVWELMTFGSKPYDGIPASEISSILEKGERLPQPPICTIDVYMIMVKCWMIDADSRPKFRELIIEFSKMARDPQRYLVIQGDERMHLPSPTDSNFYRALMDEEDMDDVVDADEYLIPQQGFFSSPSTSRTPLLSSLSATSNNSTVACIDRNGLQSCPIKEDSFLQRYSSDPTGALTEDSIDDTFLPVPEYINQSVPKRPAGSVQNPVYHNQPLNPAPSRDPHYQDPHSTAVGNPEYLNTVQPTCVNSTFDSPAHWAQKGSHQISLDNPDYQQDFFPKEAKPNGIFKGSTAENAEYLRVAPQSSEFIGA

Experiment [3] is described as follows: Inhibition of HDAC in human HeLa cell nuclear extract using COLOR DE LYS as substrate by fluorometric analysis. Format: cell-free.
Experiment [4] concerns the target T2, Epidermal growth factor receptor. The note with it: A549, 0.5 uM.
Experiment [5] in a line: cells. It counts as functional, cell-based. The note with it: Homo sapiens, BT-474, 48 h.
Experiment [6] has as its system BT-474. Put plainly: Induction of apoptosis in human BT474 cells assessed as early apoptotic cells at 5 uM measured after 48 hrs by Annexin V-FITC/propidium iodide staining based flow cytometry (reference value: 2.87%). Format: functional. On the technique in general: In flow cytometry, cells or beads pass a laser one at a time.
The target in experiment [7] is T2, Epidermal growth factor receptor. Put plainly: Inhibition of EGFR in human A549 cells assessed as suppression of EGFR phosphorylation at Tyr1068 residue measured after 24 hrs by Western blot analysis. Format: cell-based. The essentials: (§1)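 A549 cells treated 24 h across a dose range. Lysate protein (20-40 µg) run on 7.5%-15% SDS-PAGE and blotted to PVDF. Membranes blocked 2 h in TBST with 5% BSA. Primary antibody (p-EGFR Tyr1068, p-EGFR Tyr1173, total EGFR, acetyl-histone H3 Lys27) applied 8-12 h at 4°C. HRP secondary, chemiluminescent detection.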

The test system of experiment [8] is BT-474. Put plainly: Induction of apoptosis in human BT474 cells assessed as early apoptotic cells at 1 uM measured after 48 hrs by Annexin V-FITC/propidium iodide staining based flow cytometry (reference value: 2.87%). Format: functional.
Experiment [9] has as its system BT-474. The experiment is described as follows: Induction of apoptosis in human BT474 cells assessed as necrotic cells at 1 uM measured after 48 hrs by Annexin V-FITC/propidium iodide staining based flow cytometry (reference value: 0.06%). Format: functional.
Experiment [10] in a line: cells. The conditions noted are these: Homo sapiens, NCI-H1975, 48 h.
The test system of experiment [11] is BT-474. The experiment is described as follows: Induction of apoptosis in human BT474 cells assessed as early apoptotic cells at 2.5 uM measured after 48 hrs by Annexin V-FITC/propidium iodide staining based flow cytometry (reference value: 2.87%). It counts as functional.
Experiment [12] has as its system BT-474. Put plainly: Induction of apoptosis in human BT474 cells assessed as viable cells at 2.5 uM measured after 48 hrs by Annexin V-FITC/propidium iodide staining based flow cytometry (reference value: 96.76%). It counts as functional. The conditions noted are these: BT-474, 48 h, read-out: Activity.
The target of experiment [13] is T2, Epidermal growth factor receptor. The experiment is described as follows: Inhibition of EGFR in human A549 cells assessed as suppression of EGFR phosphorylation at Tyr1173 residue measured after 24 hrs by Western blot analysis. It counts as cell-based. A digest of the protocol: as §1
For orientation: In western blotting, separated proteins are transferred to a membrane and probed.

A short description of experiment [14]: cells. It counts as functional, cell-based. The conditions noted are these: Homo sapiens, A549, 48 h.
Experiment [15] concerns A549. Put plainly: Inhibition of HDAC in human A549 cells assessed as activation of H3 hyperacetylation measured after 24 hrs by Western blot analysis. It counts as cell-based. The essentials: as §1
Experiment [16] concerns BT-474. Put plainly: Induction of apoptosis in human BT474 cells assessed as necrotic cells at 2.5 uM measured after 48 hrs by Annexin V-FITC/propidium iodide staining based flow cytometry (reference value: 0.06%). It counts as functional.
The target in experiment [17] is Histone deacetylase 1 (Homo sapiens, UniProt Q13547). Put plainly: Inhibition of HDAC1 (unknown origin) using acetylated peptide substrate preincubated for 15 mins followed by substrate addition measured after 60 mins by fluorescence analysis.
Sequence of Histone deacetylase 1 (Q13547 whole entry): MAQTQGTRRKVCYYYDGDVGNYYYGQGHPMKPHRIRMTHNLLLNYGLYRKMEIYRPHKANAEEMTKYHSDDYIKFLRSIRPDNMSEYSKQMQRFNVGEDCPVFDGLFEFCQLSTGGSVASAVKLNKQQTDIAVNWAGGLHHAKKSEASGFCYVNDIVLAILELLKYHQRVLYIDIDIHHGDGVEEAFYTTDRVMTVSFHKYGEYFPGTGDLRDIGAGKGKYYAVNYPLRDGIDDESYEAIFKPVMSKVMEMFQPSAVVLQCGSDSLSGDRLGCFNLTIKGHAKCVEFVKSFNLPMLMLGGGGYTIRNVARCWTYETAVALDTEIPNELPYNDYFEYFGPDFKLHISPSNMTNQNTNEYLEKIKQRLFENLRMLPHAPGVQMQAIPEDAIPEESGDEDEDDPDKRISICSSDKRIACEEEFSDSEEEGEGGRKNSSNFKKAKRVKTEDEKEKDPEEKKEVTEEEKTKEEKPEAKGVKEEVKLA
Experiment [18] concerns the target T1, Receptor tyrosine-protein kinase erbB-2. The note with it: BT-474, 25 uM.
In experiment [19] the test system is BT-474. The experiment is described as follows: Induction of apoptosis in human BT474 cells assessed as viable cells at 1 uM measured after 48 hrs by Annexin V-FITC/propidium iodide staining based flow cytometry (reference value: 96.76%). Format: functional. The note with it: BT-474, 48 h, read-out: Activity.
Experiment [20] has as its target T2, Epidermal growth factor receptor. The note with it: A549, 0.5 uM. This is another data set of the same source.
For experiment [21], the target named is T1, Receptor tyrosine-protein kinase erbB-2. Put plainly: Inhibition of HER2 (unknown origin) assessed as remaining ATP level measured after 15 mins by luminescence analysis. The essentials:
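Kinase run as a contracted HTRF assay. Compounds in 3-fold dilution in 2.5% DMSO/kinase buffer, mixed with kinase and substrate, preincubated 15 min at RT. ATP added to start, reaction 30 min at RT. Stopped with Streptavidin-XL665 plus europium-cryptate TK antibody (1:100). Excitation 320 nm, 665/615 nm emission ratio. IC50 from inhibition curves, results from 2 assays.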

For experiment [22], the target named is T2, Epidermal growth factor receptor.
Experiment [23] has as its system BT-474. The experiment is described as follows: Induction of apoptosis in human BT474 cells assessed as late apoptotic cells at 1 uM measured after 48 hrs by Annexin V-FITC/propidium iodide staining based flow cytometry (reference value: 0.32%). It counts as functional.
The nature of experiment [24]: cells. The conditions noted are these: Homo sapiens, A-431, 48 h.
The test system of experiment [25] is BT-474. Put plainly: Induction of apoptosis in human BT474 cells assessed as viable cells at 5 uM measured after 48 hrs by Annexin V-FITC/propidium iodide staining based flow cytometry (reference value: 96.76%). Format: functional. The conditions noted are these: BT-474, 48 h, read-out: Activity.
Experiment [26] concerns the target T1, Receptor tyrosine-protein kinase erbB-2. The note with it: BT-474, 1 uM.
A short description of experiment [27]: cells. The note with it: Homo sapiens, SK-BR-3, 48 h.
For experiment [28], the target named is T3, Protein deacetylase HDAC6 (Homo sapiens, UniProt Q9UBN7).
T3 sequence (Q9UBN7 whole entry): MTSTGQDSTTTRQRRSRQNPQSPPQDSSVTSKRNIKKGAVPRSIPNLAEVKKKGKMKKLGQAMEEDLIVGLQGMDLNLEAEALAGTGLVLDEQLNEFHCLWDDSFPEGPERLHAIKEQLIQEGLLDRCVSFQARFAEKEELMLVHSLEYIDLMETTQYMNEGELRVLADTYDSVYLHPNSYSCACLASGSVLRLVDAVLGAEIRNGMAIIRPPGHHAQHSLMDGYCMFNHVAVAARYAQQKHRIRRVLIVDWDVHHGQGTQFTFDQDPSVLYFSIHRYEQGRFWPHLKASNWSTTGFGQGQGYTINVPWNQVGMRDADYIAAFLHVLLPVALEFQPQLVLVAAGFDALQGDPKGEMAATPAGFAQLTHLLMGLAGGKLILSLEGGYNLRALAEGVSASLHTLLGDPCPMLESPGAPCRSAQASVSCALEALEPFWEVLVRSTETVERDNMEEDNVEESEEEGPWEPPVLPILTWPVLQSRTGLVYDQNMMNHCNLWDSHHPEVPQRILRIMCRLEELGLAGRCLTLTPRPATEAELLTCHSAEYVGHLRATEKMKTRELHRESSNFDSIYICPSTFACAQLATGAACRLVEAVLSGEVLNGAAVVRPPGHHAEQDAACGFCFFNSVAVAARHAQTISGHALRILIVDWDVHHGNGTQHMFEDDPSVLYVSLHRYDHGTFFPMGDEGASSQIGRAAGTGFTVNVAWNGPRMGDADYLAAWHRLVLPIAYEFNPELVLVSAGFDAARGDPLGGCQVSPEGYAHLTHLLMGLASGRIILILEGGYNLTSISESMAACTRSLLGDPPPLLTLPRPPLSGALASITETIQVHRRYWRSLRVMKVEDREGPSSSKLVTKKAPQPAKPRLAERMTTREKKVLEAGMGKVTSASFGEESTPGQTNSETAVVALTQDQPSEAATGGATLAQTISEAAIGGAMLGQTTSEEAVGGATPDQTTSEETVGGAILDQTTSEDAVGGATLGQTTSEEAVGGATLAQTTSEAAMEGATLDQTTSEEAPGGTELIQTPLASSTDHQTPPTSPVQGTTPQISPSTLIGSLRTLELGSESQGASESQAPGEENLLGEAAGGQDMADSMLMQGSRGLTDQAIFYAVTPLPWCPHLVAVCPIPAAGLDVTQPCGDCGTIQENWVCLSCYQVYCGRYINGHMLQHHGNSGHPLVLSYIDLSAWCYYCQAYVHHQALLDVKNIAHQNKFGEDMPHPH
The experiment is described as follows: Inhibition of HDAC6 (unknown origin) using acetylated peptide substrate preincubated for 15 mins followed by substrate addition measured after 60 mins by fluorescence analysis.

Experiment [29] relates to BT-474. The experiment is described as follows: Induction of apoptosis in human BT474 cells assessed as late apoptotic cells at 5 uM measured after 48 hrs by Annexin V-FITC/propidium iodide staining based flow cytometry (reference value: 0.32%). Format: functional.
The subject of experiment [30] is BT-474. Put plainly: Induction of apoptosis in human BT474 cells assessed as necrotic cells at 5 uM measured after 48 hrs by Annexin V-FITC/propidium iodide staining based flow cytometry (reference value: 0.06%). Format: functional.
Experiment [31] relates to BT-474. The experiment is described as follows: Induction of apoptosis in human BT474 cells assessed as late apoptotic cells at 2.5 uM measured after 48 hrs by Annexin V-FITC/propidium iodide staining based flow cytometry (reference value: 0.32%). Format: functional.
Experiment [32] concerns BT-474. The experiment is described as follows: Induction of apoptosis in human BT474 cells measured after 48 hrs by Annexin V-FITC/propidium iodide staining based flow cytometry. It counts as functional, cell-based.

T1 sequence (P04626 whole entry): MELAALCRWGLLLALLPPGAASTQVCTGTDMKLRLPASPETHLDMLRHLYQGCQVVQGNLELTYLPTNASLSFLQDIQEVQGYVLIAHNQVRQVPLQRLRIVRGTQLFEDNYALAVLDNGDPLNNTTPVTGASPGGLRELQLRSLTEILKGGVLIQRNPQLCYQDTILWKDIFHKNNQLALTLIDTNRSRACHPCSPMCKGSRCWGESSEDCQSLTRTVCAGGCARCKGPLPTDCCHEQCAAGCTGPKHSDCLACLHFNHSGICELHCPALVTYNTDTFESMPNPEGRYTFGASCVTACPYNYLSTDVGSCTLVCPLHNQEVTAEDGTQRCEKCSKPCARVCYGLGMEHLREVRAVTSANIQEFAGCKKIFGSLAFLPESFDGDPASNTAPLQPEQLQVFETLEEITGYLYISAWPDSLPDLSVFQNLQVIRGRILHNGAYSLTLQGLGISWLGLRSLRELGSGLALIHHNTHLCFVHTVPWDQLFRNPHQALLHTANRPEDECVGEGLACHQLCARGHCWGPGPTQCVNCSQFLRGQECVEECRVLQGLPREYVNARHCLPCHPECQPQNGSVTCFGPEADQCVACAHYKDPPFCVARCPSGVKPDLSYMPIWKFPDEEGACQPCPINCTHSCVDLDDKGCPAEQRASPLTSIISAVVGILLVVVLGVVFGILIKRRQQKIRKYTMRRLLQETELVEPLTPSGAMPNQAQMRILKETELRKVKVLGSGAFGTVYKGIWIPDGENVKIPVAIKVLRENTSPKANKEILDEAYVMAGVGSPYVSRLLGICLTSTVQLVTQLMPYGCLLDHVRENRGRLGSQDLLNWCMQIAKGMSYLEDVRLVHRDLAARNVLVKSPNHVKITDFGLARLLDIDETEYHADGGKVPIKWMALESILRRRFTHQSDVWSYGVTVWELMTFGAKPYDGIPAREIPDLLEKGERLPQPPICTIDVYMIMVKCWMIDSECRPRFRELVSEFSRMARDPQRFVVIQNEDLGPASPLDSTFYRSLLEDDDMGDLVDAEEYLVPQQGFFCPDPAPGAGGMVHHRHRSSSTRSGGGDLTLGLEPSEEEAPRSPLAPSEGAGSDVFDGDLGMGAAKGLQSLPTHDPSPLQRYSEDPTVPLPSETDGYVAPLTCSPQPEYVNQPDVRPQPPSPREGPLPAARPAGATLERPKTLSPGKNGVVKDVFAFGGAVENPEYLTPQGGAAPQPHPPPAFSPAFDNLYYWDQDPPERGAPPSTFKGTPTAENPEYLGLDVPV

Take `C[C@@H]1COC(Nc2ccc3ncnc(Nc4ccc(OCc5nccs5)c(Cl)c4)c3c2)=N1` [VARLITINIB]: the values for the IC50 in [1] and in [2] were 2 nM and 7 nM, respectively.

With `C#Cc1cccc(Nc2ncnc3cc(OC)c(OCCCCCCC(=O)NO)cc23)c1` [CUDC-101], the IC50 (as a rule, the concentration at which inhibition is half-maximal) in experiment [3] was 4.2 nM.

With `O=C(CCCCCCn1cc(-c2ccc3ncnc(Nc4cccc(Cl)c4F)c3c2)nn1)NO`, the inhibition (in general, the percentage by which the read-out fell short of the control) in experiment [4] was 100%; in [7], “Dose-dependent effect”; in experiment [13] it was “Dose-dependent effect”; in experiment [15], “Dose-dependent effect”; in [18], 100%; in [20], 100%. In experiment [26], this compound had an inhibition of 100%. The IC50 was determined as 3880 nM in experiment [5]; 8050 nM in [10]; 630 nM in experiment [14]; 0.72 nM in experiment [17]; 175 nM in experiment [21]; 0.12 nM in experiment [22]. In addition, the IC50 in [24] is 490 nM; in experiment [27], 690 nM; in experiment [28], 3.2 nM. Further, the Activity in experiment [6] stood at 22.02%; in [8], 8.27%; in experiment [9], 0.34%; in [11], 14.83%; in [16], 0.89%; in [23], 5.1%. Moreover, the Activity in experiment [29] is 41.84%; in experiment [30], 1.36%; in [31], 19.73%; in [32], “Dose-dependent effect”. Also, in experiment [12], the viability at 2.5 µM is 64.5%. In [19], the viability at 1 µM came to 86.3%. For the same compound, the viability at 5 µM in experiment [25] came to 34.8%.
